How the values were obtained:
5-HT7 = molecular target: T1, 5-HT7 (Drosophila melanogaster, UniProt P20905); test: Calcium imaging of receptor expressed in HEK-293T cells; type: cell-based; settings: 100 μM metitepine; stated for all 5-HT receptors
T1 sequence (P20905 1-564): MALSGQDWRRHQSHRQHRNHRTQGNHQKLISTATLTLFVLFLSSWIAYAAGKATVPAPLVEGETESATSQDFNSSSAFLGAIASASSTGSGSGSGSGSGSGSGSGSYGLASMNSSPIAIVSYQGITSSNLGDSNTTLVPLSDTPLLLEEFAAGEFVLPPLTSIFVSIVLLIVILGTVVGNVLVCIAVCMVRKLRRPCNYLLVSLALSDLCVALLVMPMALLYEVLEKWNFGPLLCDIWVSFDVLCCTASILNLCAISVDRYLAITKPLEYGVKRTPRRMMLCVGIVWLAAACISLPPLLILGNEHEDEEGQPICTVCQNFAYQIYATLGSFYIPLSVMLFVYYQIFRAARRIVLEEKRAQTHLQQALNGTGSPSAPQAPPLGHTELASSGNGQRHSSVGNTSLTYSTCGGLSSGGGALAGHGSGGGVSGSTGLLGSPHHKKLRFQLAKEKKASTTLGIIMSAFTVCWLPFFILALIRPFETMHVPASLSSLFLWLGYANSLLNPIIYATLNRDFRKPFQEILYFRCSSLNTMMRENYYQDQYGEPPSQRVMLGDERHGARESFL

Drosophila larvae [1] = test: Solid food feeding assay; type: in vivo, Drosophila melanogaster
Method in brief: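 Larvae aged 0–2 h were fed 17 h at 25°C and 70% humidity on cornmeal-agar-molasses food containing 0.05% bromophenol blue plus solvent or test compound. Individual larvae were imaged, and digestive-tract optical density was measured. Values were normalized to same-day solvent-treated larvae and reported as mean ± s.e.m.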

5-HT1B = molecular target: T2, 5-HT1B (Drosophila melanogaster, UniProt P28286); test: Calcium imaging of receptor expressed in HEK-293T cells; type: cell-based
T2 sequence (P28286 1-617): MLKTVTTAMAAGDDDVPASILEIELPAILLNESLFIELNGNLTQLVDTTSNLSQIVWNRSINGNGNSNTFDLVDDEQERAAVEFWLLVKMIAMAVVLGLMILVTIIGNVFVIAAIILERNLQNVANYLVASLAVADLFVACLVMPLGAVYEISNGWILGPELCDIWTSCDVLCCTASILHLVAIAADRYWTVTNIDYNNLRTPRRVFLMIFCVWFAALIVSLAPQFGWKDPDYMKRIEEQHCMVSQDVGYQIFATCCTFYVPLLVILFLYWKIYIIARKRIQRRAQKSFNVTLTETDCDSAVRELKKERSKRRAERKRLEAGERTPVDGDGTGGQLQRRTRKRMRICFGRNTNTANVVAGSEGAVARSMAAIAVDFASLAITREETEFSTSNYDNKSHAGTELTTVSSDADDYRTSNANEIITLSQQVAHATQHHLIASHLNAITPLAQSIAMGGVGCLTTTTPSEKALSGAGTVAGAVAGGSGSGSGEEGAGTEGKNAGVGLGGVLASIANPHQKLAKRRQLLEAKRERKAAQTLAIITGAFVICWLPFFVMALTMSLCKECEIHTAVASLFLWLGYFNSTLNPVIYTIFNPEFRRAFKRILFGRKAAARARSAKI

[2] = system: Drosophila first instar larvae; test: Liquid food feeding assay; type: in vivo, Drosophila melanogaster; settings: for dose-response verification: 14 secondary screen hits chosen for dose-response curve
5-HT2A = molecular target: T3, 5-HT2A (Drosophila melanogaster, UniProt Q9VN38); test: Calcium imaging of receptor expressed in HEK-293T cells; type: cell-based; settings: 100 μM metitepine; stated for all 5-HT receptors
T3 sequence (Q9VN38 1-868): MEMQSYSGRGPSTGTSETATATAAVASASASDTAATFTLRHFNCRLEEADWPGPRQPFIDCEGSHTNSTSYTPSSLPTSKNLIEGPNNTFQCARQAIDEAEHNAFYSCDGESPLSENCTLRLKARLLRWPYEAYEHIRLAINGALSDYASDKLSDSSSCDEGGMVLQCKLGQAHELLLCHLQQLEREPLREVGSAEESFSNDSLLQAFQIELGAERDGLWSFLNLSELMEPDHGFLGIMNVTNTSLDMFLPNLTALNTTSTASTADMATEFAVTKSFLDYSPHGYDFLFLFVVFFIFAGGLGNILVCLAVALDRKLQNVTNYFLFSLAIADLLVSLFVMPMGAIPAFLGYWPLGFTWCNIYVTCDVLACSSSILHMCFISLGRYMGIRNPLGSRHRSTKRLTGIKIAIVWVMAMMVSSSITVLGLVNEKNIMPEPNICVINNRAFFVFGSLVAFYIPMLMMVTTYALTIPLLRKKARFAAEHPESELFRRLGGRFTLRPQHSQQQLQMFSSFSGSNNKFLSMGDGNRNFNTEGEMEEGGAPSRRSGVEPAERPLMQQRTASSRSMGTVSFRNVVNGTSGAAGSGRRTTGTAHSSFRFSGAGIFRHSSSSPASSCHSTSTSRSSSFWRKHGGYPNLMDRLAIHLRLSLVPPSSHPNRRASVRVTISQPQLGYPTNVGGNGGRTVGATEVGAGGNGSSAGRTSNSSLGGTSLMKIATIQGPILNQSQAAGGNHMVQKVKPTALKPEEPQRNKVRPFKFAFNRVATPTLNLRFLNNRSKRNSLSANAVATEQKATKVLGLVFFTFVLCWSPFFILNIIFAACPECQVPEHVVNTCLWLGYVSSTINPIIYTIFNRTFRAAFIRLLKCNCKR

C. elegans = settings: different small molecule screen; cited from earlier work
5-HT1A = molecular target: T4, 5-HT1A (Drosophila melanogaster, UniProt P28285); test: Calcium imaging of receptor expressed in HEK-293T cells; type: cell-based; settings: 100 μM metitepine; stated for all 5-HT receptors
T4 sequence (P28285 1-834): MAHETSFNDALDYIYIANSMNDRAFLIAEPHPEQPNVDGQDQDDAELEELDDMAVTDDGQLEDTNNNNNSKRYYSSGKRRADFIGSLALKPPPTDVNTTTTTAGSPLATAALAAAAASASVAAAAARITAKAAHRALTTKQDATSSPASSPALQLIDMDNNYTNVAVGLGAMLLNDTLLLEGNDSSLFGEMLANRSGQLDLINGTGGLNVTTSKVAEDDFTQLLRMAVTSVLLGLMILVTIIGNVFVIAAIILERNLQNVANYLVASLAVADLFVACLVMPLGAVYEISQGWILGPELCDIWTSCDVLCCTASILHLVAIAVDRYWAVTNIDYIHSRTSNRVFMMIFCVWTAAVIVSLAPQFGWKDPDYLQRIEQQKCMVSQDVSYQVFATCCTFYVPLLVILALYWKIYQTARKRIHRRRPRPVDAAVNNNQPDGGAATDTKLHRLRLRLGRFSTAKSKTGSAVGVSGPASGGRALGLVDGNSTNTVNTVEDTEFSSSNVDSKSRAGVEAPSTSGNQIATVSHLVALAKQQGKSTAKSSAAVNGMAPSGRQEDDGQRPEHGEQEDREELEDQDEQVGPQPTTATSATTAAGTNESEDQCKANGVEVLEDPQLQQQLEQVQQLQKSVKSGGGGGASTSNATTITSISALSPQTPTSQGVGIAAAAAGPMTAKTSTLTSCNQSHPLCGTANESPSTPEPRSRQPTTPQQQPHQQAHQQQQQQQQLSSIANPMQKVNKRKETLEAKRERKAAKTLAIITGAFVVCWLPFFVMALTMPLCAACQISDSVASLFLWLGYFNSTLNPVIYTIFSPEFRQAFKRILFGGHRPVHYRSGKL

Drosophila larvae [3] = test: Larval locomotion; type: in vivo, Drosophila melanogaster
HEK-293T cells = test: ATP control after metitepine treatment; type: cell-based; settings: 100 μM metitepine; ATP activated all cells afterwards
5-HT2B = molecular target: T5, 5-HT2B (Drosophila melanogaster, UniProt Q8INQ6); test: Calcium imaging of receptor expressed in HEK-293T cells; type: cell-based; settings: 100 μM metitepine; stated for all 5-HT receptors
T5 sequence (Q8INQ6 1-904): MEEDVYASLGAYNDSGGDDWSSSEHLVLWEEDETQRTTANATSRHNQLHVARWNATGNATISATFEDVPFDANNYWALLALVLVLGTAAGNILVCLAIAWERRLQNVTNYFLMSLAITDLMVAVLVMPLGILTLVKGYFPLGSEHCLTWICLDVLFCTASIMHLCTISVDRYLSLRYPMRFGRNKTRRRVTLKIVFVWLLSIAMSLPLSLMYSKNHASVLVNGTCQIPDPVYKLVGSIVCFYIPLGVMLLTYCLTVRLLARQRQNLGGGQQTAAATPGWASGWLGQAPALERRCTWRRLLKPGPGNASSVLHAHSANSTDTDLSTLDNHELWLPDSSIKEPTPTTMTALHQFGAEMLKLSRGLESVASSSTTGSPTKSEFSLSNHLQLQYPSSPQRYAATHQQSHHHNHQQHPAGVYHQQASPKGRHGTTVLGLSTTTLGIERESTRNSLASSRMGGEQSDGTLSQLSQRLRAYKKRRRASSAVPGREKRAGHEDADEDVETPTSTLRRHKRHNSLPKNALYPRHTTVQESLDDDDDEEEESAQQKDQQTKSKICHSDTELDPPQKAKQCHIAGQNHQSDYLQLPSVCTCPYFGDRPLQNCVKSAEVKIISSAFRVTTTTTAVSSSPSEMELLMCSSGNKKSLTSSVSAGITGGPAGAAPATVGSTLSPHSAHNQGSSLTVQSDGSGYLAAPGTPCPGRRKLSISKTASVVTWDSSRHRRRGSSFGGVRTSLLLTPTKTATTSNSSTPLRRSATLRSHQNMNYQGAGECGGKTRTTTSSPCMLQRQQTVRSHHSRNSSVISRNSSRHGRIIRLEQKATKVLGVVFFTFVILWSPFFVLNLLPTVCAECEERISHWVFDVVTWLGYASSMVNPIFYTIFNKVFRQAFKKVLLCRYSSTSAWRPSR

Row | SMILES | responses to 5-HT in presence of drug (5-HT7) | solid food accumulation in digestive tract (Drosophila larvae [1]; cornmeal-agar-molasses diet with bromophenol blue, 100 μM (Fig. 3a)) | threshold efficacy dose (Drosophila larvae [1]; solid food with bromophenol blue, optical density of gut) | IC50 (5-HT1B) | responses to 5-HT in presence of drug (5-HT1B; 100 μM metitepine, stated for all 5-HT receptors) | food accumulation immediately after exposure ([2]; 0-h recovery) | dose-response verification [2] | anorectic effect 4 hours after treatment ([2]; 4 h recovery) | food intake 24 hours after treatment ([2]; 24 h recovery, rebound from drug-induced fasting) | threshold concentration for efficacy ([2]; liquid food with fluorescein, increasing effects at 50 and 100 μM) | duration of anorectic effect after treatment ([2]; recovery time course after metitepine treatment) | responses to 5-HT in presence of drug (5-HT2A) | lifespan (C. elegans) | responses to 5-HT in presence of drug (5-HT1A) | crawling speed (Drosophila larvae [3]; 100 μM in solid food, 17 hours, agar surface) | cell survival after treatment (HEK-293T cells) | responses to 5-HT in presence of drug (5-HT2B) | larval locomotion (Drosophila larvae [3]; at concentrations as low as 10 μM, data not shown) | feeding in pilot screen ([2]; pilot screen, tested individually at 20 μg/ml, data not shown)
1 | CSc1ccc2c(c1)C(N1CCN(C)CC1)Cc1ccccc1S2 (centres unmarked) [Metitepine] | dramatically suppressed or completely abolished | accumulated less solid food | 50 µM | 58 µM | dramatically suppressed or completely abolished | reduced food accumulation | showed reliable dose-dependent responses | not evident | ate significantly more | 10 µM | 2 h | dramatically suppressed or completely abolished | extends lifespan | dramatically suppressed or completely abolished | crawled at the same speed as solvent treated controls | did not kill the cells | dramatically suppressed or completely abolished | – | –
2 | COC(=O)[C@H]1[C@H]2C[C@@H]3c4[nH]c5cc(OC)ccc5c4CCN3C[C@H]2C[C@@H](OC(=O)c2cc(OC)c(OC)c(OC)c2)[C@@H]1OC [Reserpine] | – | – | – | – | – | – | showed reliable dose-dependent responses | – | – | – | – | – | – | – | – | – | – | dramatically reduced larval locomotion | –
3 | C[C@@H]1C[C@@H]([C@H](O)CC2CC(=O)NC(=O)C2)C(=O)[C@@H](C)C1 [cycloheximide] | – | – | – | – | – | – | – | – | – | – | – | – | – | – | – | – | – | – | inhibited feeding

— article PMC3698492 (Scientific Reports, 2013)
